# In ChEMBL document CHEMBL1155877, “Design, synthesis, and biological evaluation of 14-substituted aromathecins as topoisomerase I inhibitors” (2008):
# Activity calls are given as the source filed them. The rule behind the calls is not given here.
# Legend:
# [1] = target: T1, DNA topoisomerase 1 (Homo sapiens) (UniProt P11387); assay: Inhibition of human recombinant topoisomerase 1 assessed as DNA cleavage relative to 1 uM camptothecin
# T1 sequence (whole entry): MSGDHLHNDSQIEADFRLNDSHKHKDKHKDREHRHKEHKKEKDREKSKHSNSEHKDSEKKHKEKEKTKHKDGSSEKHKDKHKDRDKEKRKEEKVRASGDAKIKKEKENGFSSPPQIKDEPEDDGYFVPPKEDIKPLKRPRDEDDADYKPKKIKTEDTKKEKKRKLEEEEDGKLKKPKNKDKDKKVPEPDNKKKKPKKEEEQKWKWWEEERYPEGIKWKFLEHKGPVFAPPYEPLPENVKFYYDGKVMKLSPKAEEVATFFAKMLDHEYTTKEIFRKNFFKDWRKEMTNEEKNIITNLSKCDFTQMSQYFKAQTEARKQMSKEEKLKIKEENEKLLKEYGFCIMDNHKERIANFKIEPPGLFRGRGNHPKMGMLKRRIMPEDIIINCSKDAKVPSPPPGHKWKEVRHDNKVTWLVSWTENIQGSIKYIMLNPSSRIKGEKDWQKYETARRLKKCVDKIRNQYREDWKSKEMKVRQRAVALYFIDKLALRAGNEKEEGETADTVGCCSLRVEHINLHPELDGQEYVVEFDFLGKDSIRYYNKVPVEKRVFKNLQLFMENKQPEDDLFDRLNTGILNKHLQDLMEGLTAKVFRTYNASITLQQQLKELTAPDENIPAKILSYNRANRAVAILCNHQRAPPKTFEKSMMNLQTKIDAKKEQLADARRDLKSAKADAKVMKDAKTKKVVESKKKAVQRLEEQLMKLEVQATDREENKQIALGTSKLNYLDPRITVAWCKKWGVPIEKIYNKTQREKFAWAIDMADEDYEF
# In short: (§1)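 Baculovirus-expressed, purified human recombinant top1. Substrate is the 161 bp PvuII/HindIII fragment of pBluescript SK(-), 3'-end labeled at the HindIII site with [α-32P]-dGTP (about 50 000 dpm/reaction). Incubated with drug at 22 °C for 30 min. Products resolved on denaturing 16% polyacrylamide/7 M urea gels and imaged by phosphorimager. Tested at 0.1, 1, 10 and 100 µM.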
# HOP-62 [2] = assay: Growth inhibition of human HOP62 cells at 10 uM; format: functional; conditions: pooled result: one value given for 8 cell lines, strains, targets or settings, read-out: GI
# HCT-116 = assay: Antiproliferative activity against human HCT116 cells; format: functional
# In short: (§2)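 NCI ~60 human tumor cell line screen. After an initial one-dose test, selected compounds run at five concentrations spanning 10^-8 to 10^-4 M. GI50 reported for selected lines from each subpanel.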
# MDA-MB-435 = assay: Antiproliferative activity against human MDA-MB-435 cells; format: functional; in short: as §2
# HOP-62 [3] = assay: Antiproliferative activity against human HOP62 cells; format: functional; in short: as §2
# SF-539 = assay: Antiproliferative activity against human SF539 cells; format: functional; in short: as §2
# DU-145 = assay: Antiproliferative activity against human DU145 cells; format: functional; in short: as §2
# UACC-62 = assay: Antiproliferative activity against human UACC62 cells; format: functional; in short: as §2
# SN12C = assay: Antiproliferative activity against human SN12C cells; format: functional; in short: as §2
# OVCAR-3 = assay: Antiproliferative activity against human OVCAR-3 cells; format: functional; in short: as §2
# [4] = target: T1, DNA topoisomerase 1 (Homo sapiens); assay: Induction of human recombinant topoisomerase 1-mediated DNA cleavage at 100 uM; in short: as §1
inhibition [1] [%],GI50 (HCT-116) [µM],GI50 (MDA-MB-435) [µM],GI50 (DU-145) [µM],GI50 (OVCAR-3) [µM],Activity [1],Activity [4],Compound,inhibition of growth at 10 µM (HOP-62 [2]) [%],GI50 (HOP-62 [3]) [µM],GI50 (SF-539) [µM],GI50 (UACC-62) [µM],GI50 (SN12C) [µM]
20,,,,,,,O=c1c2cccc(CO)c2cc2n1Cc1cc3ccccc3nc1-2,,,,,
50,1.5,9.4,2.8,2.9,,,NCc1c2c(nc3ccccc13)-c1cc3ccccc3c(=O)n1C2,,9.8,4.9,11.7,2.9
75,1.9,2.1,4.9,,,,CN1CCN(Cc2c3c(nc4ccccc24)-c2cc4ccccc4c(=O)n2C3)CC1,,> 100,1.8,> 100,> 100
20,43.4,> 100,> 100,> 100,,,O=c1c2ccccc2cc2n1Cc1c-2nc2ccccc2c1CCl,,26.5,7.4,> 100,> 100
20,,> 100,> 100,> 100,,,COc1cc2cc3n(c(=O)c2cc1OC)Cc1cc2ccccc2nc1-3 [DIMETHOXYAROMATHECIN],,> 100,> 100,> 100,> 100
75,1.6,4.2,3.3,5,,,O=c1c2ccccc2cc2n1Cc1c-2nc2ccccc2c1CCCn1ccnc1,,2,0.74,1.5,4.5
75,3.6,> 100,2.8,6.3,,,O=c1c2ccccc2cc2n1Cc1c-2nc2ccccc2c1CNCCO,,3.5,3.9,2.6,2.7
,0.1,0.79,> 0.01,0.5,Active,,COc1cc2c3c(n(CCCNCCO)c(=O)c2cc1OC)-c1cc2c(cc1C3=O)OCO2 [LMP-744],,0.02,0.04,0.03,> 0.01
50,,,,,,,O=c1c2ccccc2cc2n1Cc1c-2nc2ccccc2c1CN1CCOCC1,14,,,,
50,,,> 100,,,,O=c1c2ccccc2cc2n1Cc1cc3ccccc3nc1-2 [ROSETTACIN],,,,,> 100

# More lines, now with the values behind:
Compound,inhibition [1] [%],GI50 (HCT-116) [µM],GI50 (MDA-MB-435) [µM],GI50 (DU-145) [µM],GI50 (OVCAR-3) [µM],Activity [1],Activity [4],inhibition of growth at 10 µM (HOP-62 [2]) [%],GI50 (HOP-62 [3]) [µM],GI50 (SF-539) [µM],GI50 (UACC-62) [µM],GI50 (SN12C) [µM]
CN(C)CCCc1c2c(nc3ccccc13)-c1cc3ccccc3c(=O)n1C2,75,,,,,,,21.4,,,,
CN(C)Cc1c2c(nc3ccccc13)-c1cc3ccccc3c(=O)n1C2,75,,> 100,> 100,> 100,,,,> 100,> 100,> 100,> 100
NCCCc1c2c(nc3ccccc13)-c1cc3ccccc3c(=O)n1C2,20,,,,,,,,,,,
O=c1c2ccccc2cc2n1Cc1c-2nc2ccccc2c1CNCCCN1CCOCC1,,,,,,,,25.5,,,,
CC[C@@]1(O)C(=O)OCc2c1cc1n(c2=O)Cc2cc3ccccc3nc2-1 [CAMPTOTHECIN],,0.03,0.04,0.01,,,,,0.01,0.01,0.01,0.02
O=c1c2ccccc2cc2n1Cc1c-2nc2ccccc2c1Cn1ccnc1,75,13.2,> 100,11.5,17,,,,10,4.7,3.4,21.5
O=c1c2ccccc2cc2n1Cc1c-2nc2ccccc2c1CN1CC[C@H](O)C1,75,9,10.3,7,5.5,,,,28.6,5.4,2.7,16.9
O=c1c2ccccc2cc2n1Cc1c-2nc2ccccc2c1CCCN1CCOCC1,50,3.9,> 100,20.3,10.6,,,,5,3.5,1.4,5.9
COc1cc2c3c(n(C)c(=O)c2cc1OC)-c1cc2c(cc1C3=O)OCO2,50,35,96,37,,,,,1.3,41,4.2,68
O=c1c2ccccc2cc2n1Cc1c-2nc2ccccc2c1CCCNCCO,,1.6,1.7,13.2,6.3,Active,Active,,1.2,12.9,1.8,4.1
O=c1c2ccccc2cc2n1Cc1c-2nc2ccccc2c1CNCCCn1ccnc1,50,3.2,7,3.2,4.4,,,,4.7,3.8,6.4,3.5
